Compound activity: PubChem, Sanford-Burnham Center for Chemical Genomics
G6PDH counter: L. mesenteroides G6PDH inhibitors, counter-screen for G6PDH-coupled screening assays, biochemical, Leuconostoc mesenteroides enzyme. glucose-6-phosphate dehydrogenase [Leuconostoc mesenteroides]. Purified L. mesenteroides G6PDH, diaphorase/resazurin coupled fluorescence, 45 min. inhibition, % at 5 µM. actives 0.12% (n = 200,000); in the data active means inhibition above about 50%
FLuc stim CS: FLuc activators, initial screening, artefact control for FLuc-dependent activation tests, biochemical, ATPlite luminescence; Luciferin 4-monooxygenase (Photinus pyralis), P08659; ATPlite luciferase biochemical, 10 min; 0 = ATP-free wells, 1 = DMSO control; activation factor at 10 µM; 200,000 tested, under 10 active; AID 1027, 2008;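 active means luciferase activation factor, scaled between plate controls, of at least 2 with compound at 10 µM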
Target sequence (P08659 whole entry, looked up): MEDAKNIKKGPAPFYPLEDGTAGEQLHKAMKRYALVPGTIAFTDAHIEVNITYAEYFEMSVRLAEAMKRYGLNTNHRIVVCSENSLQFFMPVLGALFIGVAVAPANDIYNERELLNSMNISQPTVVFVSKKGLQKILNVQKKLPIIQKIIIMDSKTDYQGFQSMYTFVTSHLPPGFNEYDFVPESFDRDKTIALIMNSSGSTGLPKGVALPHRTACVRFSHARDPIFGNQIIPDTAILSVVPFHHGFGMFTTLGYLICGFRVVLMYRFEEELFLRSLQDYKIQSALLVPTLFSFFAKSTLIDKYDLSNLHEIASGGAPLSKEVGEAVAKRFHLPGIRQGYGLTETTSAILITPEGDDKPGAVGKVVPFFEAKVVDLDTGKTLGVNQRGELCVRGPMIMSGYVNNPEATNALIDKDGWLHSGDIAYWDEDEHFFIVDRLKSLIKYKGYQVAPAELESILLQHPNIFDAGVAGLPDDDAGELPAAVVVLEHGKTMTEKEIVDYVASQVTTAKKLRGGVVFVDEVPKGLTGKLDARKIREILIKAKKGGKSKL
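Assay system: Luciferase/luciferin detection reagent, cell-free biochemical luciferase assay / Also added: ATP substrate / Schedule: 10 min at ambient temperature / Measured by: luminescence measurement of luciferase light output / Benchmarks: low control with PBS replacing ATP, high control enzyme plus ATP without compound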
Diaph inh CS: diaphorase inhibitors and chemical oxidizers, primary screen, counter-screen for diaphorase-coupled primary assays, biochemical, uHTS, resorufin fluorescence; diaphorase resazurin-to-resorufin fluorescence, NADH, 16 min; bacterial (C. kluyveri) enzyme, not human; inhibition, % at 20 µM; actives 0.69% (n = 190,000); AID 1217, 2008;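 active means primary screen inhibition at 20 µM above a set limit, cut at about 50% in these data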;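 further: plate controls were DMSO with full reaction for no effect and wells lacking NADH for full effect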
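Test system: diaphorase enzyme from Clostridium kluyveri; amount: diaphorase at 0.14 U/mL in enzyme working solution; detection: fluorescence of resorufin formed from resazurin, Ex 544/Em 590 nm; times: reaction incubation of 16 min at room temperature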
Diaph act CS: compounds boosting diaphorase resazurin reduction – biochemical, uHTS, resorufin fluorescence, counter-screen for diaphorase-coupled primary assays, primary screen. Diaphorase/resazurin coupled assay, 16 min; hits give high values; 1 = vehicle wells, 0 = NADH-free wells. activation factor at 20 µM. actives 0.005% (n = 190,000);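 active means diaphorase activity raised at least twofold by the compound at 20 µM; inactive means activation factor below 2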
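Material: bacterial diaphorase enzyme (C. kluyveri); amount: enzyme 0.07 U/mL final; reagent: NADH substrate 0.114 mM plus resazurin dye 0.1 mM, final; doses: single compound dose of 20 µM, 1% DMSO final; timing: 16 min enzyme reaction, ambient temperature; measured by: fluorescence of resorufin, 544 nm excitation, 590 nm emission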
FLuc inhib CS: firefly luciferase enzyme inhibitors, primary screen, artefact control for luciferase-based inhibitor screens, biochemical, luminescence, ATPLite. Luciferin 4-monooxygenase (Photinus pyralis), P08659. 10 min. inhibition, % at 10 µM. actives 1.5% (n = 200,000). AID 1006, 2008;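 active means inhibition above about 50% when tested at 10 µM, limit read from the data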
Active calls of the source: *. This is a sample that favours compounds with a hit; in the whole collection about 2.3% have one here.

SMILES	G6PDH counter	FLuc stim CS	Diaph inh CS	Diaph act CS	FLuc inhib CS
Cc1ccc(C(=O)NC(=S)Nc2cccc3nsnc23)cc1	8	1	59*	0.4	-1
O=C(NC1=NCCS1)c1ccc(-c2ccc(Cl)cc2)o1	-3	0.3	2	1	66*
CC(=O)Nc1cccc(-c2nc3ccc(NC(C)=O)cc3s2)c1	15	0.3	34	0.7	66*
O=C(Nc1ccccc1C(=O)O)c1ccc(Cl)c(S(=O)(=O)N2CCOCC2)c1	11	0.4	10	0.9	60*
O=C(N/N=C/c1cccs1)c1n[nH]c2c1CCC2	-8	0.3	16	0.8	70*
C/C(=N\NC(=O)c1cccc(S(=O)(=O)N2CCCC2)c1)c1cccs1	2	0.9	0	1	10
Cc1ccc(O)c(C(=O)/C=C/c2ccc3c(c2)OCCCO3)c1	5	0.7	10	0.9	33
Cc1ccc(Nc2nnc(SCC(=O)Nc3cccc(S(=O)(=O)NC4=NCCCCC4)c3)s2)cc1	16	0.5	22	0.8	47
COCCn1c(NC(=S)NC(=O)C2CC2)cc(=O)[nH]c1=O	-7	1.1	61*	0.4	-7
COc1ccc(-c2noc(CN(C(=O)c3cccs3)C(C)C)n2)cc1	10	1	-11	1.1	1
O=C(/C=C/c1ccc2c(c1)OCCCO2)c1ccccc1O	1	0.2	23	0.8	77*
COC(=O)c1ccc(S(=O)(=O)N2CCCCCC2)cc1	0	1.1	16	0.8	-6
O=C1COc2ccc(N3C(=O)c4ccccc4C3=O)cc2N1	6	1	-7	1.1	-2
COc1cc(C(=O)NNC2=NC(C)(C)Cc3cc(C)c(C)cc32)cc(OC)c1OC	-11	1	-5	1.1	-4
CN(c1cccc(NC(=O)c2ccc(N(C)S(=O)(=O)c3ccccc3)cc2)c1)S(C)(=O)=O	4	1.1	21	0.8	-6
O=C(CN1CCN(C(c2ccccc2)c2ccccc2)CC1)NC(=O)NCc1ccco1	1	1.1	9	0.9	-5
O=C(Nc1ccc2nc(-c3ccco3)c(-c3ccco3)nc2c1)N1CCN(c2ccccn2)CC1	24	1	70*	0.3	4
O=C(NC(=S)Nc1ncccn1)c1ccc(Cl)cc1Cl	4	0.4	25	0.7	64*
O=C(O)CCSc1nnc(-c2ccc3c(c2)OCO3)o1	2	0.7	19	0.8	31
CC(=O)Nc1ccc(OS(=O)(=O)c2ccc([N+](=O)[O-])cc2)cc1	14	1	8	0.9	1
Cc1ccc(C(=O)N/N=C\c2ccccc2[N+](=O)[O-])cn1	4	0.2	-8	1.1	78*
N/C(=N\OC(=O)c1ccc(F)cc1)c1nonc1N	2	0.5	11	0.9	49
CC(=O)CSc1nnc(-c2ccc3c(c2)OCO3)o1	11	0.3	-6	1.1	67*
Clc1ccccc1OCc1nc(-c2ccc(Br)o2)no1	2	1	26	0.7	1
Cc1cc(NC(=O)c2ccc(S(=O)(=O)N(C)C)cc2)no1	2	1	11	0.9	-2
SMILES	G6PDH counter	FLuc stim CS	Diaph inh CS	Diaph act CS	FLuc inhib CS
COc1ccc(C(=O)/C=C/c2ccc(O)cc2)cc1	8	0.4	25	0.7	55*
CCC(C)(C)n1nnnc1C(c1cc2cc(C)ccc2[nH]c1=O)N1CCCc2ccccc21 (configuration not stated)	6	1	70*	0.3	-5
CC1=CN2C(=N)/C(=C/c3ccc(Sc4ccc(C)cc4)o3)C(=O)N=C2S1	-2	1	13	0.9	-3
Cc1cccc(NC(=S)NNC(=O)c2sccc2C)c1	1	0.6	-8	1.1	35
O=C1C=C(Nc2ccccc2O)c2ccccc2C1=O	56*	1	16	0.8	3
O=[N+]([O-])c1ccc2c(c1)C(N1CCOCC1)/C(=C/COc1ccc(Cl)cc1Cl)O2 (configuration not stated)	-34	1	25	0.7	-2
